Data reported in ChEMBL document CHEMBL1157311, “Aurilides B and C, cancer cell toxins from a Papua New Guinea collection of the marine cyanobacterium Lyngbya majuscula” (2006).

What was measured:
SN12C = test: Growth inhibition of human SN12C cells; assay type: functional
[1] = Growth inhibition of human RPMI8266 cells; assay type: functional
UO-31 = test: Growth inhibition of human UO31 cells; assay type: functional
SK-MEL-2 = test: Growth inhibition of human SK-MEL-2 cells; assay type: functional
MCF7 = test: Growth inhibition of human MCF7 cells; assay type: functional
SK-OV-3 = test: Growth inhibition of human SKOV3 cells; assay type: functional
[2] = Growth inhibition of human HL60(TB) cells; assay type: functional, HL-60(TB)
PC-3 = test: Growth inhibition of human PC3 cells; assay type: functional
UACC-257 = test: Growth inhibition of human UACC257 cells; assay type: functional
ACHN = test: Growth inhibition of human ACHN cells; assay type: functional
T47D = test: Growth inhibition of human T47D cells; assay type: functional
UACC-62 = test: Growth inhibition of human UACC62 cells; assay type: functional
MDA-MB-435 = test: Growth inhibition of human MDA-MB-435 cells; assay type: functional
Hs-578T = test: Growth inhibition of human HS578T cells; assay type: functional
HCT-116 = test: Growth inhibition of human HCT116 cells; assay type: functional
NCI-H460 = test: Cytotoxicity against human NCI-H460 cells after 48 hrs by MTT assay; assay type: functional; settings: NCI-H460, 48 h, read-out: LC50 (the source's name)
Summary of the method: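 Cells seeded at 6000/well and grown 24 h, then given test chemicals dissolved in DMSO and diluted in serum-free medium (DMSO under 0.5% final). Viability read by MTT reduction after 48 h exposure; LC50 reported. Method follows Alley et al.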

786-0 = test: Growth inhibition of human 786-0 cells; assay type: functional
MOLT-4 = test: Growth inhibition of human MOLT4 cells; assay type: functional
SK-MEL-5 = test: Growth inhibition of human SK-MEL-5 cells; assay type: functional
M14 = test: Growth inhibition of human M14 cells; assay type: functional
SNB-75 = test: Growth inhibition of human SNB75 cells; assay type: functional
A549 = test: Growth inhibition of human A549 cells; assay type: functional
NCI-H226 = test: Growth inhibition of human NCI-H226 cells; assay type: functional
HOP-92 = test: Growth inhibition of human HOP92 cells; assay type: functional
[3] = Growth inhibition of human OVACR5 cells; assay type: functional
CAKI-1 = test: Growth inhibition of human CAKI1 cells; assay type: functional
SW-620 = test: Growth inhibition of human SW620 cells; assay type: functional; settings: read-out: pLC50 (the source's name) (converted)
IGROV-1 = test: Growth inhibition of human IGROV1 cells; assay type: functional
KM12 = test: Growth inhibition of human KM12 cells; assay type: functional
[4] = read-out: pLC50 (the source's name) (converted)

CC/C=C(\C)[C@H]1OC(=O)[C@H](C)N(C)C(=O)[C@H](C(C)C)NC(=O)CN(C)C(=O)[C@H]([C@H](C)CC)N(C)C(=O)[C@H](C(C)C)NC(=O)[C@@H]([C@@H](C)CC)OC(=O)/C(C)=C/C[C@H](O)[C@@H]1C [AURILIDE B]
< 10 nM: GI50 (SN12C) | GI50 [1] | TGI ([1]; read-out: pTGI) | GI50 (UO-31) | CC50 (UO-31; [4]) | TGI (UO-31; read-out: pTGI) | GI50 (SK-MEL-2) | TGI (SK-MEL-2; read-out: pTGI) | GI50 (MCF7) | GI50 (SK-OV-3) | GI50 ([2]; HL-60) | CC50 ([2]; HL-60, read-out: pLC50 (the source's name) (converted)) | TGI ([2]; HL-60, read-out: pTGI) | GI50 (PC-3) | CC50 (PC-3; [4]) | TGI (PC-3; read-out: pTGI) | GI50 (UACC-257) | CC50 (UACC-257; [4]) | TGI (UACC-257; read-out: pTGI) | GI50 (ACHN) | GI50 (T47D) | GI50 (UACC-62) | TGI (UACC-62; read-out: pTGI) | GI50 (MDA-MB-435) | TGI (MDA-MB-435; read-out: pTGI) | GI50 (HCT-116) | CC50 (HCT-116; [4]) | TGI (HCT-116; read-out: pTGI) | GI50 (786-0) | CC50 (786-0; [4]) | TGI (786-0; read-out: pTGI) | GI50 (MOLT-4) | CC50 (MOLT-4; [4]) | TGI (MOLT-4; read-out: pTGI) | GI50 (M14) | CC50 (M14; [4]) | TGI (M14; read-out: pTGI) | TGI (SNB-75; read-out: pTGI) | GI50 (A549) | CC50 (A549; [4]) | TGI (A549; read-out: pTGI) | GI50 (NCI-H226) | CC50 (NCI-H226; [4]) | TGI (NCI-H226; read-out: pTGI) | GI50 (HOP-92) | TGI (HOP-92; read-out: pTGI) | GI50 [3] | CC50 [3, 4] | TGI ([3]; read-out: pTGI) | GI50 (CAKI-1) | TGI (CAKI-1; read-out: pTGI) | GI50 (IGROV-1) | TGI (IGROV-1; read-out: pTGI) | GI50 (KM12)
490 nM: TGI (SK-MEL-5; read-out: pTGI (converted))
708 nM: TGI (Hs-578T; read-out: pTGI (converted))
58900 nM: CC50 (HOP-92; [4])
19100 nM: TGI (MCF7; read-out: pTGI (converted))
3020 nM: CC50 (SK-MEL-5; [4])
40 nM: CC50 (NCI-H460)
38900 nM: CC50 (SK-OV-3; [4])
219 nM: GI50 (SK-MEL-5)
> 100000 nM: CC50 [1, 4] | CC50 (SK-MEL-2; [4]) | CC50 (MCF7; [4]) | CC50 (ACHN; [4]) | CC50 (T47D; [4]) | CC50 (Hs-578T; [4]) | CC50 (SW-620) | CC50 (IGROV-1; [4]) | CC50 (KM12; [4])
83200 nM: CC50 (SNB-75; [4])
